Measured values as given in ChEMBL document CHEMBL1124334, “Hypolipidemic 2-[4-(1,1-dimethylethyl)phenyl]-4H-3,1-benzoxazin-4-ones. Structure-activity relationships of a novel series of high-density lipoprotein elevators” (1989).

Key:
Format in all cases: functional
Rattus norvegicus [1] = organism: Rattus norvegicus; test: Change in plasma triglycerides in normocholesterolemic rats at 0.2 % composition of dose with diet given in a period of 3 days.
In short: (§1)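 Young male Wistar rats (120–150 g) fed basal powdered rodent diet ad libitum, with compound mixed into the diet at 0.2% w/w for 3 or 7 days. Plasma triglyceride and total cholesterol were then measured by standard enzymatic methods. Results are % change relative to controls.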

Rattus norvegicus [2] = test: Percent change in plasma total cholesterol in cholesterol-fed rats at 200 mg/kg dose given in a period of 3 days
In short: (§2)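 Young male Wistar rats (120–150 g), groups of eight, fed ad libitum rodent diet with 0.5% w/w cholesterol and 0.25% cholic acid for 10 days. Compound suspended in 0.5% w/w tragacanth mucilage and given daily by stomach tube over the final 3 days; controls got vehicle. After overnight starvation, rats were killed 3 h post final dose and cardiac blood taken into heparin.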

Rattus norvegicus [3] = organism: Rattus norvegicus; test: Change in plasma total cholesterol in normocholesterolemic rats at 0.2 % composition of dose with diet given in a period of 3 days.; in short: as §1
Rattus norvegicus [4] = test: Percent change in plasma triglycerides in cholesterol-fed rats at 200 mg/kg dose given in a period of 3 days; in short: as §2
Rattus norvegicus [5] = test: Percent change in plasma HDL cholesterol in cholesterol-fed rats at 200 mg/kg dose given in a period of 3 days; in short: as §2
Rattus norvegicus [6] = test: Ratio of plasma HDL cholesterol/total cholesterol at 200 g/kg for 3 days; details: in the assay text read “200 mg/kg” for “200 g/kg”; in short: as §2

Row | Structure (SMILES) | Change (Rattus norvegicus [1]) [%] | Change (Rattus norvegicus [2]) [%] | Change (Rattus norvegicus [3]) [%] | Change (Rattus norvegicus [4]) [%] | Change (Rattus norvegicus [5]) [%] | Change in HDL/total cholesterol ratio (Rattus norvegicus [6]) | Ratio (Rattus norvegicus [6])
1 | CC(C)(C)c1ccc(-c2nc3ccc(-c4ccccc4)cc3c(=O)o2)cc1 | 1 | -8 | 0 | 0 | 60 | 74 | –
2 | COC(=O)c1cc(Br)ccc1NC(=O)c1ccc(C(C)(C)C)cc1 | -7 | -49 | -34 | -22 | -7 | 70 | –
3 | CNc1nc(-c2ccc(C(C)(C)C)cc2)nc2ccc(C)cc12 | – | 27 | – | 79 | 10 | -12 | –
4 | CN(C(=O)c1ccc(C(C)(C)C)cc1)c1ccc(Br)cc1C(=O)O | 10 | -22 | -10 | -13 | 33 | 59 | –
5 | Cc1ccc2nc(-c3ccc(C(C)(C)C)cc3)nc(O)c2c1 | 28 | -17 | 1 | -18 | 24 | 25 | –
6 | CC(C)(C)c1ccc(C(=O)Nc2ccc(Br)cc2C(=O)O)cc1 | -20 | -29 | -56 | -26 | 24 | 70 | –
7 | Cc1ccc2nc(Cc3ccc(C(C)(C)C)cc3)oc(=O)c2c1 | – | 1 | – | 27 | -19 | -27 | –
8 | CC(C)(C)c1ccc(-c2nc3ccc(NS(=O)(=O)c4ccccc4)cc3c(=O)o2)cc1 | 27 | 7 | 5 | -7 | 30 | 35 | –
9 | CC(C)(C)c1ccc(C(=O)Nc2ccc(Br)cc2C(N)=O)cc1 | 29 | -8 | 4 | -11 | -1 | 4 | –
10 | CCCCc1ccc2nc(-c3ccc(C(C)(C)C)cc3)oc(=O)c2c1 | -32 | -4 | -3 | 22 | 65 | 69 | –
11 | Cc1ccc2nc(-c3ccc(C(C)(C)C)cc3)n(C)c(=O)c2c1 | -3 | 2 | 2 | 8 | 6 | -5 | –
12 | CC(C)(C)c1ccc(-c2nc3ccc(NS(C)(=O)=O)cc3c(=O)o2)cc1 | -8 | -16 | -3 | 6 | 22 | 27 | –
13 | CN(C)c1ccc2nc(-c3ccc(C(C)(C)C)cc3)oc(=O)c2c1 | -12 | -4 | 10 | 16 | 26 | 22 | –
14 | COc1ccc2nc(-c3ccc(C(C)(C)C)cc3)oc(=O)c2c1 | -52 | -28 | -48 | -26 | 21 | – | 52
15 | CC(C)(C)c1ccc(-c2nc3ccc(N)cc3c(=O)o2)cc1 | 1 | -25 | 4 | -11 | 4 | 25 | –
16 | CCCCCCCCc1ccc2nc(-c3ccc(C(C)(C)C)cc3)oc(=O)c2c1 | -14 | -9 | -1 | -7 | 35 | 29 | –
17 | CC(C)(C)c1ccc(-c2nc3ccc(C(F)(F)F)cc3c(=O)o2)cc1 | -45 | -18 | -40 | -6 | -8 | 11 | –
